Activity calls are given as the source filed them. No cut-off for these calls is given here.

Data set [1] relates to Mus musculus. Nature of the data set: Anti-ulcerative colitis activity against DSS-induced ulcerative colitis ICR mouse model assessed as disease activity index score at 25 mg/kg, po qd measured after 7 days (reference value: 2.83 units). Format: functional. To be noted: time 7 day. The method in brief:
(§1)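 Male ICR mice (18–22 g, 6–8 weeks) given 3% DSS (w/v) in drinking water for 7 days, water changed every two days. Dosed 25 mg/kg po once daily in CMC-Na aqueous vehicle during DSS exposure; vehicle-treated water and DSS groups served as controls, n = 6 per group. Body weight, stool consistency and rectal bleeding recorded daily. DAI is the mean of the weight-loss (0–4), stool (0–2) and blood (0–2) scores. Colon length measured at sacrifice. Mean ± SEM.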

In data set [2] the test system is Mus musculus. Nature of the data set: Anti-ulcerative colitis activity against DSS-induced ulcerative colitis ICR mouse model assessed as colon shortening at 25 mg/kg, po qd measured after 7 days (reference value: 26.7%). Format: functional. To be noted: time 7 day. The method in brief: as §1
Data set [3] has as its system Mus musculus. Nature of the data set: Anti-inflammatory activity against DSS-induced ulcerative colitis ICR mouse model assessed as decrease of IL-6 level in colon at 25 mg/kg, po qd measured after 7 days by ELISA. Format: functional, organism-based. Particulars: time 7.0 day. The method in brief: (§2)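 Colon tissue collected from ICR mice after 7 days of 3% DSS drinking water plus 25 mg/kg po qd dosing. Tissue homogenised and centrifuged; IL-1β, IL-6 and TNF-α in the supernatant measured with mouse ELISA kits.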
On the technique in general: An ELISA detects its analyte on a solid surface through an enzyme-linked reagent.

Data set [4] deals with Mus musculus. Briefly: Anti-inflammatory activity against DSS-induced ulcerative colitis ICR mouse model assessed as decrease of IL-1 beta level in colon at 25 mg/kg, po qd measured after 7 days by ELISA. Format: functional, organism-based. Particulars: time 7.0 day. An outline of the steps: as §2
The test system of data set [5] is Mus musculus. Briefly: Anti-ulcerative colitis activity against DSS-induced ulcerative colitis ICR mouse model assessed as decrease of colonic tissue damage at 25 mg/kg, po qd measured after 7 days by H and E staining method. Format: functional, organism-based. To be noted: time 7.0 day. An outline of the steps:
(§3)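 ICR mice given 3% DSS in drinking water for 7 days with 25 mg/kg po qd in CMC-Na vehicle. At sacrifice, colons fixed in 4% formaldehyde, paraffin-embedded, sectioned at 4 µm and stained with hematoxylin and eosin. Histopathology examined by light microscopy.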

Data set [6] concerns the target T1, Mitogen-activated protein kinase kinase kinase 5 (Mus musculus) (UniProt O35099).
T1 sequence (whole entry): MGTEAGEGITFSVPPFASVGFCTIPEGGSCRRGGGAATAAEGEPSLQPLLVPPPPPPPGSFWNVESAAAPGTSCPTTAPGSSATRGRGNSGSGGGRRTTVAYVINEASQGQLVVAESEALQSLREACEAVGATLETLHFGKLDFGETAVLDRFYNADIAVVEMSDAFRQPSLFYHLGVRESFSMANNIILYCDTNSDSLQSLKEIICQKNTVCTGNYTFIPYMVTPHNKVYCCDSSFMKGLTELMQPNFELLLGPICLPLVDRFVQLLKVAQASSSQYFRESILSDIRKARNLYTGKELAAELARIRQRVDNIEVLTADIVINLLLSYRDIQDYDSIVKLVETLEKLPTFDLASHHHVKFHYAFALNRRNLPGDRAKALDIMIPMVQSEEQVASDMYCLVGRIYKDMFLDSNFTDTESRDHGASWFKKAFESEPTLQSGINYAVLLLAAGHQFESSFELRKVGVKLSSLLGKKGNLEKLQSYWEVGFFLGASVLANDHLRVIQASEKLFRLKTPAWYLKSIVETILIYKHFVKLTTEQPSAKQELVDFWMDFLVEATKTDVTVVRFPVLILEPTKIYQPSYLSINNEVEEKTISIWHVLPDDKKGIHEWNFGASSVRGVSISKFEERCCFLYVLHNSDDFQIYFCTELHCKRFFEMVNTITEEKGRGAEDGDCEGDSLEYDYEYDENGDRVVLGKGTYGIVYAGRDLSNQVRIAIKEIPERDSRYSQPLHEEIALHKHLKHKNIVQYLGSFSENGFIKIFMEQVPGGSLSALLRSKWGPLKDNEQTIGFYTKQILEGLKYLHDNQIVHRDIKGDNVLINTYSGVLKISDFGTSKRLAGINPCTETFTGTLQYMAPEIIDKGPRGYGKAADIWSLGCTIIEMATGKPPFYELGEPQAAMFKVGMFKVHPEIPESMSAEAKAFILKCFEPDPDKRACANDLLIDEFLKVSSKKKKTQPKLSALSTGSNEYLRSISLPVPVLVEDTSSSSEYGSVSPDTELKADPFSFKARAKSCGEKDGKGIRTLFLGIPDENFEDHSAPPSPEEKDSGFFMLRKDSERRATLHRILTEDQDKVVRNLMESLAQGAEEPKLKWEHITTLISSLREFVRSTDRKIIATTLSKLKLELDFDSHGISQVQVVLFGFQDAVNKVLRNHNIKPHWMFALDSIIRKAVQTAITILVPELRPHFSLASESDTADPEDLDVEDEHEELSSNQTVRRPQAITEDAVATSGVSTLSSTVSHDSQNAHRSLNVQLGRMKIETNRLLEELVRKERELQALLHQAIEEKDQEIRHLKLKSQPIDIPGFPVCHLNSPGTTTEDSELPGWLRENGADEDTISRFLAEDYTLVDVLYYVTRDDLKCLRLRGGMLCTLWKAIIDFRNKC
Nature of the data set: In vivo inhibition of ASK1 in DSS-induced ulcerative colitis ICR mouse model assessed as downregulation of phosphorylation of p38 in colon at 25 mg/kg, po qd measured after 7 days by western blot assay. Format: functional, organism-based. Particulars: time 7.0 day. The method in brief:
(§4)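 Colons from ICR mice given 7 days of DSS plus 25 mg/kg po qd. Tissue homogenised in ice-cold RIPA buffer and protein quantified by BCA. Proteins separated by SDS-PAGE, transferred to PVDF and blocked in 5% BSA. Probed overnight at 4 °C for total and phospho ASK1, MKK3/6, MKK4/7, p38 and JNK, with GAPDH as loading control. Detected with HRP anti-rabbit secondary and ECL. Phosphorylated protein normalised to its unphosphorylated form.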
A general note: A western blot detects proteins with antibodies after separation by electrophoresis.

Data set [7] addresses T1, Mitogen-activated protein kinase kinase kinase 5 (Mus musculus). Briefly: In vivo inhibition of ASK1 in DSS-induced ulcerative colitis ICR mouse model assessed as downregulation of phosphorylation of ASK1 in colon at 25 mg/kg, po qd measured after 7 days by western blot assay. Format: functional, organism-based. Particulars: time 7.0 day. The method in brief: as §4
Data set [8] can be described thus: Oral bioavailability in Sprague-Dawley rat at 5 mg/kg measured for 24 hrs by LC-MS/MS analysis. Format: ADME, organism-based. To be noted: in vivo.
The target of data set [9] is T1, Mitogen-activated protein kinase kinase kinase 5 (Mus musculus). Briefly: In vivo inhibition of ASK1 in DSS-induced ulcerative colitis ICR mouse model assessed as downregulation of phosphorylation of MKK4/7 in colon at 25 mg/kg, po qd measured after 7 days by western blot assay. Particulars: time 7.0 day. Format: functional, organism-based. The method in brief:
as §4

The test system of data set [10] is Mus musculus. Nature of the data set: Anti-ulcerative colitis activity against DSS-induced ulcerative colitis ICR mouse model assessed as recovery of body weight loss at 25 mg/kg, po qd measured after 7 days. Format: functional, organism-based. Particulars: time 7.0 day. An outline of the steps:
as §1

Data set [11] deals with Mus musculus. Nature of the data set: Anti-inflammatory activity against DSS-induced ulcerative colitis ICR mouse model assessed as decrease of TNF-alpha level in colon at 25 mg/kg, po qd measured after 7 days by ELISA. Particulars: time 7.0 day. Format: functional, organism-based. The method in brief:
as §2

Data set [12] concerns the target T1, Mitogen-activated protein kinase kinase kinase 5 (Mus musculus). Briefly: In vivo inhibition of ASK1 in DSS-induced ulcerative colitis ICR mouse model assessed as downregulation of phosphorylation of MKK3/6 in colon at 25 mg/kg, po qd measured after 7 days by western blot assay. Format: functional, organism-based. Particulars: time 7.0 day. The method in brief:
as §4

Data set [13] shares this target. Briefly: In vivo inhibition of ASK1 in DSS-induced ulcerative colitis ICR mouse model assessed as downregulation of phosphorylation of JNK in colon at 25 mg/kg, po qd measured after 7 days by western blot assay. Format: functional, organism-based. Particulars: time 7.0 day. The method in brief: as §4
Data set [14] in a line: Volume of distribution at steady state in Sprague-Dawley rat at 1 mg/kg, iv measured for 24 hrs by LC-MS/MS analysis. Format: ADME, organism-based. To be noted: in vivo, read-out: Vdss. The method in brief:
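Male SD rats, fasted 24 h, n = 3. Single iv dose of 1 mg/kg given as a solution in 10% DMAC + 10% (30% Solutol HS 15 in water) + 80% saline. Venous blood (about 150 µL) collected into heparin tubes at 0.083, 0.25, 0.5, 1, 2, 4, 8 and 24 h. Plasma protein-precipitated with ACN containing dexamethasone IS, analysed by LC-MS/MS. Parameters calculated in DAS 2.1.1; mean ± SD.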

Data set [15] has as its system Mus musculus. Nature of the data set: Anti-ulcerative colitis activity against DSS-induced ulcerative colitis ICR mouse model assessed as decrease of infiltration of inflammatory cells in colon at 25 mg/kg, po qd measured after 7 days by H and E staining method. Format: functional, organism-based. To be noted: time 7.0 day. An outline of the steps:
as §3

Broadly, the bioavailability is the share of a dose that reaches the circulation, judged against a reference dose that is usually intravenous. A high value points to good availability. `Cc1cc(F)c(C(=O)Nc2cccc(-c3nncn3C(C)C)n2)cc1-n1cnc(C2CC2)c1` [SELONSERTIB]: in data set [1], the DAI score decrease stood at 0.83. Also, in data set [2], the Activity is recorded as 23.4%. Also, the outcome in [3], in [4], in data set [5], in [11] and in data set [15] was Active. Also, the inhibition result in data set [6], in data set [7], in data set [9], in [12] and in [13] was “Active” throughout. The bioavailability in data set [8] turned out to be 75%. Besides, in data set [10], the result was inactive. Further, the Vd in data set [14] was 0.55 L/kg.

Values taken from ChEMBL document CHEMBL4819011, “Structure-based discovery of 1H-indole-2-carboxamide derivatives as potent ASK1 inhibitors for potential treatment of ulcerative colitis” (Eur J Med Chem, 2021).
